Here are results for five compounds from ChEMBL document CHEMBL1146962, “Design, synthesis, and biological evaluation of a scaffold for iGluR ligands based on the structure of (-)-dysiherbaine” (Bioorg Med Chem Lett, 2006).

SMILES strings stand for the structures. Calls of active or inactive are those of the source. The calls are words filed in the database; no cut-off is given here.

Format in all cases: functional
For test [1], the target named is T1, Glutamate receptor ionotropic, kainate (Rattus norvegicus) (UniProt P22756+Q01812+P42260+P42264+Q63273). In words: Antagonist activity against rat KA receptor assessed by inhibition of kainate-induced membrane current at 100 uM. Set-up: scale not given: the % may be the effect or the level left. Put shortly: (§1)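 Oocytes injected with native rat cerebral cortex mRNA were used. Membrane currents induced by 100 μM kainate were recorded with the test agent present (analogs at 100 μM; CNQX reference at 1 μM). Residual current is reported as a percentage of the kainate control. N = 2-7 oocyte preparations.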

In test [2] the target is T1, Glutamate receptor ionotropic, kainate (Rattus norvegicus). The test is described as follows: Agonist activity at rat KA receptor assessed by generation of membrane current at 100 uM relative to control.
The target of test [3] is T2, Glutamate NMDA receptor (Rattus norvegicus) (UniProt P35439+Q00959+Q00960+Q00961+Q62645+Q8VHN2+Q9R1M7). In words: Antagonist activity against rat NMDA receptor assessed by inhibition of NMDA plus glycine-induced membrane current at 100 uM. Put shortly: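 In rat cortex mRNA-injected oocytes, analogs (100 μM) were tested against currents evoked by 100 μM NMDA plus 100 μM glycine.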

For test [4], the target named is T2, Glutamate NMDA receptor (Rattus norvegicus). In words: Agonist activity at rat NMDA receptor in presence of glycine assessed by generation of membrane current at 100 uM relative to control. An outline of the steps:
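Rat cortex mRNA-injected oocytes. The analog (100 μM) was applied in the presence of 100 μM glycine. The elicited current is expressed relative to a positive control of 100 μM NMDA plus 100 μM glycine.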

For test [5], the target named is T1, Glutamate receptor ionotropic, kainate (Rattus norvegicus). In words: Agonist activity at rat KA receptor assessed by generation of membrane current at 100 uM relative to control in presence of 10 uM cyclothiazide. Put shortly: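 Oocytes were injected with rat cerebral cortex mRNA. Each analog at 100 μM was co-applied with 10 μM cyclothiazide (AMPA receptor desensitization inhibitor). Membrane current is given as a percentage of the 100 μM kainate control current, with and without cyclothiazide. N = 2-7 oocyte preparations.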

Test [6] shares this target. The test is described as follows: Antagonist activity against rat KA receptor assessed by inhibition of kainate-induced membrane current at 1 uM. Set-up: scale not given: the % may be the effect or the level left. Put shortly:
as §1

`N[C@@H](C[C@@]1(C(=O)O)Cc2ccccc2O1)C(=O)O`: in test [1], the Activity turned out to be 100%. For the same compound, the outcome in test [2] and in test [3] was inactive.
Turning to `Cc1cccc2c1O[C@@](C[C@H](N)C(=O)O)(C(=O)O)C2`, the result in test [4] and in test [3] was inactive. Also, the figures for the Activity in test [1], in test [2] and in test [5] were 95%, 6% and 13%, respectively.
On to `N#Cc1cc2c(cc1[N+](=O)[O-])=NC(=O)C(=O)N=2`, for which, in test [6], the Activity worked out at 38%.
Turning to `N[C@@H](C[C@]1(C(=O)O)Cc2ccccc2O1)C(=O)O`, the result in test [4], in test [2] and in test [3] was inactive. In test [1], this compound returned an Activity of 55%.
As for `Cc1ccc2c(c1)C[C@](C[C@H](N)C(=O)O)(C(=O)O)O2`, the Activity in test [4] turned out to be 44%; in test [1], 72%. Moreover, the result in test [2] and in test [3] was inactive.
